This passage reports zone of inhibition, MIC and inhibition in vivo results from ChEMBL document CHEMBL1165861, “Synthesis and biological evaluation of some pyrazolylpyrazolines as anti-inflammatory-antimicrobial agents” (2010).

Broadly, the MIC is the smallest concentration in the dilution series that meets the test's criterion for growth inhibition.

Test [1] concerns Escherichia coli. The test can be described thus: Antimicrobial activity against Escherichia coli MTCC 51 at 4 mg/ml after 24 hrs by agar diffusion method. The class given is functional. Conditions: MTCC 51, 24 h, read-out: DIZ. A digest of the protocol: (§1)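 Agar well diffusion: seeded agar plates swabbed with inoculum and left 15 min for adsorption, then 8 mm wells bored and loaded. Incubation 37 °C for 24 h. Inhibition zone diameter measured in mm with a zone reader. DMSO medium served as negative control and ciprofloxacin as positive control. Triplicates.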

The subject of test [2] is Pseudomonas aeruginosa. The test can be described thus: Antimicrobial activity against Pseudomonas aeruginosa MTCC 741 after 24 hrs by broth microdilution assay. The format is functional. Conditions: MTCC 741, 24 h. A digest of the protocol:
(§2)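 MIC was determined by microplate dilution (microdilution) in Müller–Hinton broth, with ciprofloxacin as the reference drug.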
(In general: Broth dilution looks for growth in wells or tubes with falling amounts of substance.)

Test [3] deals with Staphylococcus aureus. The test can be described thus: Antimicrobial activity against Staphylococcus aureus MTCC 3160 at 4 mg/ml after 24 hrs by agar diffusion method. Conditions: MTCC 3160, 24 h, read-out: DIZ. The format is functional. In outline: as §1
A general note: Agar diffusion results depend on both activity and mobility in agar.

For test [4], the system named is Bacillus subtilis. The test can be described thus: Antimicrobial activity against Bacillus subtilis MTCC 121 after 24 hrs by broth microdilution assay. The class given is functional. Conditions: MTCC 121, 24 h. A digest of the protocol:
as §2

The test system of test [5] is Escherichia coli. As to the kind of experiment: Antimicrobial activity against Escherichia coli MTCC 51 after 24 hrs by broth microdilution assay. The class given is functional. Conditions: MTCC 51, 24 h. In outline:
as §2

The subject of test [6] is Rattus norvegicus. As to the kind of experiment: Antiinflammatory activity in Wistar albino rat assessed as inhibition of carrageenan-induced paw edema at 50 mg/kg, po administered 30 mins before carrageenan challenge measured after 60 mins relative to control. The class given is functional. A digest of the protocol:
(§3)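 Male Wistar albino rats (200–250 g) in groups of six, food withdrawn 12 h before and during the test. Compounds were dosed orally at 50 mg/kg; controls received tween 80 (95:5). After 30 min, 0.1 mL of 1% w/v carrageenan in saline was injected subplantar into the left hind paw. Plethysmometer volumes were taken initially and at 30–120 min. AI% is relative to control, mean ± SEM, ANOVA.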
Background: In the carrageenan paw model, swelling and tenderness develop within hours.

The test system of test [7] is Rattus norvegicus. The test can be described thus: Antiinflammatory activity in Wistar albino rat assessed as inhibition of carrageenan-induced paw edema at 50 mg/kg, po administered 30 mins before carrageenan challenge measured after 90 mins relative to control. The class given is functional. A digest of the protocol: as §3
Test [8] has as its system Rattus norvegicus. The test can be described thus: Antiinflammatory activity in Wistar albino rat assessed as inhibition of carrageenan-induced paw edema at 50 mg/kg, po administered 30 mins before carrageenan challenge measured after 30 mins relative to control. The format is functional. In outline: as §3
Test [9] deals with Bacillus subtilis. The test can be described thus: Antimicrobial activity against Bacillus subtilis MTCC 121 at 4 mg/ml after 24 hrs by agar diffusion method. The format is functional. Particulars: MTCC 121, 24 h, read-out: DIZ. In outline:
as §1

In test [10] the test system is Pseudomonas aeruginosa. As to the kind of experiment: Antimicrobial activity against Pseudomonas aeruginosa MTCC 741 at 4 mg/ml after 24 hrs by agar diffusion method. The class given is functional. Particulars: MTCC 741, 24 h, read-out: DIZ. A digest of the protocol: as §1
Test [11] deals with Staphylococcus aureus. As to the kind of experiment: Antimicrobial activity against Staphylococcus aureus MTCC 3160 after 24 hrs by broth microdilution assay. The class given is functional. Particulars: MTCC 3160, 24 h. In outline:
as §2

Test [12] concerns Rattus norvegicus. The test can be described thus: Antiinflammatory activity in Wistar albino rat assessed as inhibition of carrageenan-induced paw edema at 50 mg/kg, po administered 30 mins before carrageenan challenge measured after 120 mins relative to control. The class given is functional. In outline:
as §3

The species entered for test [13] is Rattus norvegicus. As to the kind of experiment: animal or person. Conditions: Wistar albino, po, read-out: INH.
The species entered for test [14] is Rattus norvegicus. The test can be described thus: animal or person. Particulars: Wistar albino, po, read-out: INH. This is another data set of the same source.
For test [15], the species on record is Rattus norvegicus. The test can be described thus: animal or person. Particulars: Wistar albino, po, read-out: INH. This is another data set of the same source.
The species entered for test [16] is Rattus norvegicus. As to the kind of experiment: animal or person. Particulars: Wistar albino, po, read-out: INH. This is another data set of the same source.

Each structure is given as a SMILES string. Converted amounts (≈) assume the structure as drawn.

`Cc1ccc(-c2nn(-c3ccccc3)cc2C2CC(c3ccc(F)cc3)=NN2c2ccc(S(N)(=O)=O)cc2)cc1` (stereo not drawn): the zone of inhibition at 4000 µg/mL in test [1] came to 11.7 mm; in [3], 16.7 mm; in test [9], 16.3 mm; in [10], 11 mm. Also, the MIC in test [2] was 64 µg/mL (≈ 116 µM); in [4], 32 µg/mL (≈ 58 µM); in test [5] it was 64 µg/mL (≈ 116 µM); in test [11], 32 µg/mL (≈ 58 µM). In addition, the inhibition in vivo at 50 mg/kg in [6] turned out to be 43%; in [7], 34%; in [8] it was 30%; in [12] it was 32%.
With `NS(=O)(=O)c1ccc(N2N=C(c3ccc(Br)cc3)CC2c2cn(-c3ccccc3)nc2-c2ccccc2)cc1` (stereo not drawn), the zone of inhibition at 4000 µg/mL in [1] is 11.7 mm; in [3], 17 mm; in [9], 11.3 mm; in [10], 9.66 mm. Further, the MIC in test [2] came to 128 µg/mL (≈ 214 µM); in test [4] it was 64 µg/mL (≈ 107 µM); in [5], 64 µg/mL (≈ 107 µM); in [11] it was 32 µg/mL (≈ 53.5 µM). Also, the inhibition in vivo at 50 mg/kg is 23% in test [6], 22% in test [7], 7% in test [8] and 23% in test [12].
As to `CS(=O)(=O)Nc1ccc([N+](=O)[O-])cc1Oc1ccccc1` [NIMESULIDE], the inhibition in vivo at 4 mg/kg was found to be 43% in test [13], 45% in test [14], 36% in test [15] and 37% in test [16].
For `NS(=O)(=O)c1ccc(N2N=C(c3ccccc3)CC2c2cn(-c3ccccc3)nc2-c2ccc(F)cc2)cc1` (stereo not drawn), the zone of inhibition at 4000 µg/mL in test [1] worked out at 17.3 mm; in test [3], 23.3 mm; in test [9], 11.7 mm; in test [10], 17.3 mm. Also, the minimal inhibitory concentration (MIC) in test [2] came out at 32 µg/mL (≈ 59.5 µM); in test [4], 16 µg/mL (≈ 29.8 µM); in test [5], 32 µg/mL (≈ 59.5 µM); in test [11], 16 µg/mL (≈ 29.8 µM). The inhibition in vivo at 50 mg/kg in test [6] is 14%; in [7], 22%; in [8], 18%; in [12] it was 23%.
In the case of `O=C(O)c1cn(C2CC2)c2cc(N3CCNCC3)c(F)cc2c1=O` [CIPROFLOXACIN], the zone of inhibition at 4000 µg/mL in test [1] is 28.6 mm; in test [3], 32.6 mm; in [9] it was 29.2 mm; in [10] it was 28 mm. Also, the MIC in [2] is 4 µg/mL (≈ 12.1 µM); in test [4], 2 µg/mL (≈ 6.04 µM); in test [11], 2 µg/mL (≈ 6.04 µM).
As to `NS(=O)(=O)c1ccc(N2N=C(c3ccc(F)cc3)CC2c2cn(-c3ccccc3)nc2-c2ccccc2)cc1` (stereo not drawn), the zone of inhibition at 4000 µg/mL was found to be 21.7 mm in test [1], 23.7 mm in [3], 23.3 mm in test [9] and 17.7 mm in test [10]. Besides, the MIC in test [2] came to 32 µg/mL (≈ 59.5 µM); in test [4] it was 8 µg/mL (≈ 14.9 µM); in test [5] it was 16 µg/mL (≈ 29.8 µM); in [11] it was 8 µg/mL (≈ 14.9 µM). Further, the inhibition in vivo at 50 mg/kg in test [6] was 25%; in test [7], 23%; in test [8], 22%; in test [12], 15%.
As for `NS(=O)(=O)c1ccc(N2N=C(c3ccc(F)cc3)CC2c2cn(-c3ccccc3)nc2-c2ccc(F)cc2)cc1` (stereo not drawn), the zone of inhibition at 4000 µg/mL in [1] is 10.7 mm; in [3], 21 mm; in test [9] it was 10.7 mm; in [10], 19.3 mm. Moreover, the minimal inhibitory concentration (MIC) was found to be 32 µg/mL (≈ 57.6 µM) in test [2], 16 µg/mL (≈ 28.8 µM) in [4], 32 µg/mL (≈ 57.6 µM) in test [5] and 16 µg/mL (≈ 28.8 µM) in [11]. Moreover, the inhibition in vivo at 50 mg/kg worked out at 8% in test [6], 16% in [7], 18% in [8] and 9% in [12].
For the compound `Cc1ccc(C2=NN(c3ccc(S(N)(=O)=O)cc3)C(c3cn(-c4ccccc4)nc3-c3ccc(C)cc3)C2)cc1` (stereo not drawn), the zone of inhibition at 4000 µg/mL in [1] is 10.7 mm; in test [3], 16.7 mm; in [9], 10.7 mm; in test [10] it was 9.33 mm. Besides, the MIC amounted to 128 µg/mL (≈ 234 µM) in test [2], 64 µg/mL (≈ 117 µM) in test [4], 64 µg/mL (≈ 117 µM) in test [5] and 32 µg/mL (≈ 58.4 µM) in [11]. The inhibition in vivo at 50 mg/kg in [6] was 19%; in test [7], 16%; in [8] it was 18%; in [12], 9%.
`Cc1ccc(-c2nn(-c3ccccc3)cc2C2CC(c3ccccc3)=NN2c2ccc(S(N)(=O)=O)cc2)cc1` (stereo not drawn): the zone of inhibition at 4000 µg/mL in test [1] came out at 11.7 mm; in test [3] it was 16 mm; in test [9], 11 mm; in test [10], 9.33 mm. The minimum inhibitory concentration (MIC) in test [2] came to 128 µg/mL (≈ 240 µM); in test [4], 64 µg/mL (≈ 120 µM); in test [5], 64 µg/mL (≈ 120 µM); in [11] it was 32 µg/mL (≈ 60 µM). The inhibition in vivo at 50 mg/kg is 14% in test [6], 22% in test [7], 18% in [8] and 16% in test [12].
On to `NS(=O)(=O)c1ccc(N2N=C(c3ccc(F)cc3)CC2c2cn(-c3ccccc3)nc2-c2ccc(Br)cc2)cc1` (stereo not drawn), for which the zone of inhibition at 4000 µg/mL was determined as 9.33 mm in [1], 10 mm in [3], 11 mm in [9] and 9.33 mm in test [10]. The MIC was found to be 128 µg/mL (≈ 208 µM) in [2], 64 µg/mL (≈ 104 µM) in test [4], 128 µg/mL (≈ 208 µM) in [5] and 64 µg/mL (≈ 104 µM) in test [11]. The inhibition in vivo at 50 mg/kg is 26% in test [6], 17% in test [7], 13% in [8] and 15% in test [12].
Consider `NS(=O)(=O)c1ccc(N2N=C(c3ccccc3)CC2c2cn(-c3ccccc3)nc2-c2ccc(Br)cc2)cc1` (stereo not drawn), for which the zone of inhibition at 4000 µg/mL is 17.3 mm in [1], 24 mm in test [3], 23.7 mm in test [9] and 17.3 mm in test [10]. In addition, the MIC in test [2] turned out to be 32 µg/mL (≈ 53.5 µM); in [4], 8 µg/mL (≈ 13.4 µM); in test [5], 32 µg/mL (≈ 53.5 µM); in [11], 8 µg/mL (≈ 13.4 µM). For the same compound, the inhibition in vivo at 50 mg/kg in test [6] worked out at 26%; in test [7], 38%; in test [8], 16%; in test [12], 32%.
As for `NS(=O)(=O)c1ccc(N2N=C(c3ccccc3)CC2c2cn(-c3ccccc3)nc2-c2ccccc2)cc1` (stereo not drawn), the zone of inhibition at 4000 µg/mL in test [1] is 11.7 mm; in [3], 17.7 mm; in [9], 18.7 mm; in [10], 10.7 mm. Further, the MIC is 64 µg/mL (≈ 123 µM) in test [2], 32 µg/mL (≈ 61.6 µM) in [4], 64 µg/mL (≈ 123 µM) in test [5] and 32 µg/mL (≈ 61.6 µM) in [11]. For the same compound, the inhibition in vivo at 50 mg/kg in test [6] worked out at 4%; in test [7] it was 10%; in test [8] it was 5%; in test [12] it was 1%.
With `Cc1ccc(C2=NN(c3ccc(S(N)(=O)=O)cc3)C(c3cn(-c4ccccc4)nc3-c3ccccc3)C2)cc1` (stereo not drawn), the zone of inhibition at 4000 µg/mL in test [1] came to 11.7 mm; in test [3], 16.3 mm; in [9], 17 mm; in [10], 11.7 mm. Further, the MIC turned out to be 64 µg/mL (≈ 120 µM) in [2], 32 µg/mL (≈ 60 µM) in [4], 64 µg/mL (≈ 120 µM) in [5] and 32 µg/mL (≈ 60 µM) in test [11]. Besides, the inhibition in vivo at 50 mg/kg in [6] is 17%; in test [7], 27%; in test [8] it was 5%; in test [12], 26%.
